Active and inactive are the calls of the source. The rule behind the calls is not given here.
Tests used:
[1] = target: T1, Histone deacetylase 3 (Mus musculus) (UniProt O88895); test: Inhibition of HDAC3 in mouse RAW264.7 cells assessed as effect on histone H3 peptide (KQLATKAAR) acetylation measured after 20 hrs by LC-MS/MS analysis; type: cell-based
T1 sequence (whole entry): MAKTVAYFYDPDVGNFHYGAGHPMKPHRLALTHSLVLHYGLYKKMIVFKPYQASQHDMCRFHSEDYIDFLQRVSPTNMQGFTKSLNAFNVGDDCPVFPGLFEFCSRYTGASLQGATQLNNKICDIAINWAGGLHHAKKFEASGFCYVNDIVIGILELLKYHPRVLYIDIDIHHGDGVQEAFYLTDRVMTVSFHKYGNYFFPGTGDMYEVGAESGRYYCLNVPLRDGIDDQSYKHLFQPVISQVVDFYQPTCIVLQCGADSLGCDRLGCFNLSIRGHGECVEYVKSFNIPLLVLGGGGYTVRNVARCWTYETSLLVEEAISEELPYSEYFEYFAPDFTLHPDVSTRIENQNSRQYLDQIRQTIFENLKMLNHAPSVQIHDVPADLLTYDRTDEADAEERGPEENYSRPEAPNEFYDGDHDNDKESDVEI
How it was run: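 Histones from RAW 264.7 (20 h treatment) run on 15% SDS-PAGE (7 μg), Coomassie-stained H3/H4 bands excised, destained, and chemically acetylated with acetic anhydride-d6 in 1 M ammonium bicarbonate; endogenous lysine acetylation ratio derived by mass spectrometry from deuterated versus non-deuterated acetyl mass difference.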

RAW264.7 [2] = test: Antiinflammatory activity in LPS/IFNgamma-stimulated mouse RAW264.7 cells assessed as effect on NF-kappaB p65 expression preincubated for 20 hrs followed by LPS/IFNgamma stimulation and measured after 4 hrs by Western blot analysis; type: functional, cell-based; conditions: time 24.0 hrs
Lung = test: Antiinflammatory activity in C57bl/6 mouse precision-cut lung slices assessed as effect on LPS/IFNgamma-induced HDAC1 expression at 1 to 10 uM preincubated for 20 hrs followed by LPS/IFNgamma stimulation and measured after 4 hrs by Western blot analysis; type: functional, tissue-based; conditions: dose 1-10 µM, time 24.0 hrs
RAW264.7 [3] = test: Antiinflammatory activity in mouse RAW264.7 cells assessed as down regulation of LPS/IFNgamma-induced IL-12b gene expression at 1 uM preincubated for 20 hrs followed by LPS/IFNgamma stimulation and measured after 4 hrs by RT-qPCR analysis; type: functional, cell-based; conditions: time 24.0 hrs
How it was run: (§1)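 RAW 264.7 macrophages in DMEM/10% FBS received 1 μM RGFP966 for 20 h, with LPS/IFNγ for the last 4 h. Washed with cold DPBS, total RNA isolated, integrity checked by 28S/18S. RT-qPCR by comparative Ct (2−ΔΔCt), fold change versus LPS/IFNγ control. Mean ± SD of 3–5 independent experiments.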

RAW264.7 [4] = test: Antiinflammatory activity in mouse RAW264.7 cells assessed as effect on LPS/IFNgamma-induced iNOS gene expression at 1 uM preincubated for 20 hrs followed by LPS/IFNgamma stimulation and measured after 4 hrs by RT-qPCR analysis; type: functional, cell-based; conditions: time 24.0 hrs; how it was run: as §1
[5] = target: T1, Histone deacetylase 3 (Mus musculus); test: Inhibition of HDAC3 in mouse RAW264.7 cells assessed as effect on histone H4 acetylation measured after 20 hrs by Western blot analysis; type: cell-based
How it was run: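 Histones extracted from RAW 264.7 cells after 20 h inhibitor treatment, protein quantified by micro BCA (BSA standard), and H3 and H4 acetylation assessed by Western blot versus vehicle-treated cells.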

[6] = target: T1, Histone deacetylase 3 (Mus musculus); test: Inhibition of HDAC3 in mouse RAW264.7 cells assessed as effect on LPS/IFNgamma-induced NF-kappaB p65 nuclear translocation preincubated for 20 hrs followed by LPS/IFNgamma stimulation and measured after 1 hr by immunofluorescence microscopy; type: cell-based
How it was run: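 RAW 264.7 seeded at 20,000 cells/cm2, 1 μM inhibitor 20 h then 1 h LPS/IFNγ; fixed 4% formaldehyde, permeabilized 0.25% Triton X-100, blocked 5% BSA; rabbit anti-p65 (1:250, 2 h 4 °C) with AlexaFluor488 secondary, Hoechst nuclei; confocal imaging at identical settings; 3 independent experiments.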

RAW264.7 [7] = test: Antiinflammatory activity in LPS/IFNgamma-stimulated mouse RAW264.7 cells assessed as effect on HDAC3 mRNA expression preincubated for 20 hrs followed by LPS/IFNgamma stimulation and measured after 4 hrs by RT-qPCR analysis; type: functional, cell-based; conditions: time 24.0 hrs
HASMC = test: Antiinflammatory activity in HASMC cells assessed as effect on LPS/IFNgamma-induced TNFalpha gene expression at 2 uM […] and measured after 4 hrs by RT-qPCR analysis; type: functional, cell-based; conditions: Homo sapiens
How it was run: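 HBE cells (passage 73–103) or immortalized hASM cells (2–3 donors, passage 27–35), serum-starved. Then 2 μM RGFP966 for 20 h, with LPS/IFNγ for the last 4 h. Total RNA isolated; RT-qPCR by 2−ΔΔCt, fold change versus LPS/IFNγ control. Mean ± SD of 3–5 independent experiments.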

[8] = target: Histone deacetylase 1 (Mus musculus) (UniProt O09106); test: Effect on HDAC1 nuclear localization in LPS/IFNgamma-stimulated mouse RAW264.7 cells preincubated for 20 hrs followed by LPS/IFNgamma stimulation and measured after 1 hr by Hoechst staining based confocal laser scanning microscopy; type: cell-based
Histone deacetylase 1 (Mus musculus), sequence (O09106 whole entry): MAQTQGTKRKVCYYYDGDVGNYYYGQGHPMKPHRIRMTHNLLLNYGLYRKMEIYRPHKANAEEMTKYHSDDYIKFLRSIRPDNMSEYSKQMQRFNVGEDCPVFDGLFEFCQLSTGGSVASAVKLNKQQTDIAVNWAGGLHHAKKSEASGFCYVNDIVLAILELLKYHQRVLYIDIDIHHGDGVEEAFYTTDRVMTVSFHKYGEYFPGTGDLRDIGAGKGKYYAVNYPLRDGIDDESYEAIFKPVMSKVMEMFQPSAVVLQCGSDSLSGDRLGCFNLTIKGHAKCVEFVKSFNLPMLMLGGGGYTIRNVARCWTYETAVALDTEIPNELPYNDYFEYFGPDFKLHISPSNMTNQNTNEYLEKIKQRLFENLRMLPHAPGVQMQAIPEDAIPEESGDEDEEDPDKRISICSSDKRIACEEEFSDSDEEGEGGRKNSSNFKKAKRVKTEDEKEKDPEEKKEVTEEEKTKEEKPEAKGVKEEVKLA
How it was run: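 RAW 264.7 cells at 20,000 cells/cm2 received 1 μM RGFP966 for 20 h, then 1 h LPS/IFNγ. Fixed in 4% formaldehyde, permeabilized with 0.25% Triton X-100, blocked with 5% BSA. Primary antibodies 2 h at 4 °C, AlexaFluor secondaries 1 h, Hoechst nuclear stain. Confocal imaging at 630×; 4 independent experiments.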

[9] = target: T1, Histone deacetylase 3 (Mus musculus); test: Inhibition of HDAC3 in mouse RAW-Blue cells assessed as effect on NF-kappaB p65 transcriptional activity measured after 16 hrs by SEAP reporter gene assay; type: cell-based
How it was run: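 RAW-Blue cells (RAW 264.7-derived, stably expressing an NF-κB/AP-1-inducible secreted embryonic alkaline phosphatase) exposed to inhibitor for 20 h total, with 10 ng/ml LPS plus 10 ng/ml IFNγ added for the final 4 h. Supernatant mixed with QUANTI-Blue medium, 37 °C 1–2 h in the dark, absorbance 630 nm; reported as % of control.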

[10] = target: T1, Histone deacetylase 3 (Mus musculus); test: Inhibition of HDAC3 in mouse RAW264.7 cells assessed as effect on LPS/IFNgamma-induced NF-kappaB p65 nuclear translocation preincubated for 20 hrs followed by LPS/IFNgamma stimulation and measured after 1 hr by Western blot analysis; type: cell-based
How it was run: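 After 20 h inhibitor then 1 h LPS/IFNγ, RAW 264.7 cells fractionated into nuclear and cytosolic parts and immunoblotted for NF-κB p65; PARP-1 and β-actin as internal controls; densitometry as fold change versus LPS/IFNγ-treated control; 4 independent experiments, mean ± SD.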

RAW264.7 [11] = test: Antiinflammatory activity in LPS/IFNgamma-stimulated mouse RAW264.7 cells assessed as reduction in HDAC1 expression preincubated for 20 hrs followed by LPS/IFNgamma stimulation and measured after 4 hrs by Western blot analysis; type: functional, cell-based; conditions: time 24.0 hrs
How it was run: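 RAW 264.7 cells were LPS/IFNγ-stimulated after inhibitor exposure, then lysed in Hepes/Triton buffer containing DTT, butyrate and protease inhibitors, freeze-thawed and cleared. Immunoblot with milk blocking and overnight primary antibody at 4 °C. Densitometry normalized to β-actin, LPS/IFNγ control set at 100%. Mean ± SD of 4 independent experiments.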

inhibition [1]: inactive
inhibition [5]: inactive
inhibition [6]: inactive
Activity [8]: inactive
inhibition [9]: inactive
inhibition [10]: inactive
Compound: Nc1cc(F)ccc1NC(=O)/C=C/c1cnn(C/C=C/c2ccccc2)c1
Activity (RAW264.7 [2]): inactive
Activity (Lung): inactive
Activity (RAW264.7 [3]): Active
Activity (RAW264.7 [4]): inactive
Activity (RAW264.7 [7]): inactive
Activity (HASMC): inactive
Activity (RAW264.7 [11]): Active
